Converted amounts (≈) assume the structure as drawn.
Legend:
Assay type in all cases: functional
Streptococcus pyogenes [1] = test: Selectivity ratio of MBC to MIC for MLS-resistant Streptococcus pyogenes 12-206 expressing constitutive ermA gene
Summary of the method: (§1)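 MBC/MIC ratio. MIC was measured by CLSI standard two-fold broth dilution. MBC was measured by transferring samples at 1–8 fold MIC to culture medium and subculturing for 24 h without antibiotic. Isolates were identified by 16S rDNA sequencing.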

Streptococcus pneumoniae [2] = test: Antibacterial activity against penicillin-susceptible Streptococcus pneumoniae PU 09 expressing mef gene assessed as reduction in microbial growth by CLSI based two-fold broth dilution method
Streptococcus pneumoniae [3] = test: Bactericidal activity against penicillin-susceptible Streptococcus pneumoniae PU 09 expressing mef gene pretreated followed by subculture in absence of compound measured after 24 hrs
Summary of the method: (§2)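 Isolates were identified by 16S rDNA sequencing. MIC was determined by CLSI-recommended two-fold broth dilution. For MBC, samples from 1–8 fold MIC were transferred to culture medium and subcultured for 24 h without antibiotic.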

Streptococcus pneumoniae [4] = test: Selectivity ratio of MBC to MIC for penicillin-susceptible Streptococcus pneumoniae PU 09 expressing mef gene; summary of the method: as §2
Streptococcus pyogenes [5] = test: Bactericidal activity against MLS-resistant Streptococcus pyogenes 01-968 expressing inducible ermB gene pretreated followed by subculture in absence of compound measured after 24 hrs
Summary of the method: (§3)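 MBC assay. Following MIC determination by CLSI standard two-fold broth dilution, samples at 1–8 fold MIC were transferred to fresh culture medium. They were subcultured for 24 h without antibiotic. Isolates were identified by 16S rDNA sequencing. S. aureus ATCC 29213 was used as a control strain.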

Staphylococcus aureus [6] = test: Bactericidal activity against MLS/methicillin-resistant Staphylococcus aureus PU 32 expressing inducible ermA gene pretreated followed by subculture in absence of compound measured after 24 hrs; summary of the method: as §3
Streptococcus pyogenes [7] = test: Selectivity ratio of MBC to MIC for MLS-resistant Streptococcus pyogenes 01-968 expressing inducible ermB gene; summary of the method: as §1
Streptococcus pneumoniae [8] = test: Selectivity ratio of MBC to MIC for Streptococcus pneumoniae 07P390 expressing constitutive ermB gene; summary of the method: as §2
Streptococcus pyogenes [9] = test: Selectivity ratio of MBC to MIC for Streptococcus pyogenes 12-207 expressing mef gene; summary of the method: as §2
Staphylococcus aureus [10] = test: Bactericidal activity against MLS-resistant Staphylococcus aureus PU 20 expressing constitutive ermC gene pretreated followed by subculture in absence of compound measured after 24 hrs; summary of the method: as §3
Haemophilus influenzae [11] = test: Bactericidal activity against azithromycin-susceptible Haemophilus influenzae ATCC 49247 pretreated followed by subculture in absence of compound measured after 24 hrs; summary of the method: as §2
Moraxella catarrhalis [12] = test: Bactericidal activity against erythromycin-susceptible Moraxella catarrhalis 13L332 pretreated followed by subculture in absence of compound measured after 24 hrs; summary of the method: as §2
Haemophilus influenzae [13] = test: Antibacterial activity against azithromycin-susceptible Haemophilus influenzae ATCC 49247 assessed as reduction in microbial growth by CLSI based two-fold broth dilution method
Streptococcus pneumoniae [14] = test: Antibacterial activity against Streptococcus pneumoniae 07P390 expressing constitutive ermB gene assessed as reduction in microbial growth by CLSI based two-fold broth dilution method
Moraxella catarrhalis [15] = test: Selectivity ratio of MBC to MIC for erythromycin-susceptible Moraxella catarrhalis 13L332; summary of the method: as §2
Streptococcus pyogenes [16] = test: Antibacterial activity against Streptococcus pyogenes 12-207 expressing mef gene assessed as reduction in microbial growth by CLSI based two-fold broth dilution method
Moraxella catarrhalis [17] = test: Antibacterial activity against erythromycin-susceptible Moraxella catarrhalis 13L332 assessed as reduction in microbial growth by CLSI based two-fold broth dilution method
Staphylococcus aureus [18] = test: Antibacterial activity against MLS-resistant Staphylococcus aureus PU 20 expressing constitutive ermC gene assessed as reduction in microbial growth by CLSI based two-fold broth dilution method
Streptococcus pneumoniae [19] = test: Antibacterial activity against erythromycin-susceptible Streptococcus pneumoniae ATCC49619 assessed as reduction in microbial growth by CLSI based two-fold broth dilution method
Haemophilus influenzae [20] = test: Selectivity ratio of MBC to MIC for azithromycin-susceptible Haemophilus influenzae ATCC 49247; summary of the method: as §2
Streptococcus pyogenes [21] = test: Antibacterial activity against MLS-resistant Streptococcus pyogenes 01-968 expressing inducible ermB gene assessed as reduction in microbial growth by CLSI based two-fold broth dilution method
Streptococcus pyogenes [22] = test: Bactericidal activity against MLS-resistant Streptococcus pyogenes 12-206 expressing constitutive ermA gene pretreated followed by subculture in absence of compound measured after 24 hrs; summary of the method: as §3
Streptococcus pneumoniae [23] = test: Bactericidal activity against erythromycin-susceptible Streptococcus pneumoniae ATCC49619 pretreated followed by subculture in absence of compound measured after 24 hrs; summary of the method: as §2
Staphylococcus aureus [24] = test: Antibacterial activity against MLS-resistant Staphylococcus aureus PU 32 expressing inducible ermA gene assessed as reduction in microbial growth by CLSI based two-fold broth dilution method
Streptococcus pyogenes [25] = test: Bactericidal activity against Streptococcus pyogenes 12-207 expressing mef gene pretreated followed by subculture in absence of compound measured after 24 hrs; summary of the method: as §2
Streptococcus pyogenes [26] = test: Antibacterial activity against MLS-resistant Streptococcus pyogenes 12-206 expressing constitutive ermA gene assessed as reduction in microbial growth by CLSI based two-fold broth dilution method
Streptococcus pneumoniae [27] = test: Bactericidal activity against Streptococcus pneumoniae 07P390 expressing constitutive ermB gene pretreated followed by subculture in absence of compound measured after 24 hrs; summary of the method: as §2
Staphylococcus aureus [28] = test: Selectivity ratio of MBC to MIC for MLS/methicillin-resistant Staphylococcus aureus PU 32 expressing inducible ermA gene; summary of the method: as §1
Staphylococcus aureus [29] = test: Selectivity ratio of MBC to MIC for MLS-resistant Staphylococcus aureus PU 20 expressing constitutive ermC gene; summary of the method: as §1
Streptococcus pneumoniae [30] = test: Selectivity ratio of MBC to MIC for erythromycin-susceptible Streptococcus pneumoniae ATCC49619; summary of the method: as §2

SMILES | Selectivity ratio (Streptococcus pyogenes [1]) | MIC (Streptococcus pneumoniae [2]) [mg/L] | MBC (Streptococcus pneumoniae [3]) [mg/L] | Selectivity ratio (Streptococcus pneumoniae [4]) | MBC (Streptococcus pyogenes [5]) [mg/L] | MBC (Staphylococcus aureus [6]) [mg/L] | Selectivity ratio (Streptococcus pyogenes [7]) | Selectivity ratio (Streptococcus pneumoniae [8]) | MBC (Staphylococcus aureus [10]) [mg/L] | MBC (Haemophilus influenzae [11]) [mg/L] | MIC (Haemophilus influenzae [13]) [mg/L] | MIC (Streptococcus pneumoniae [14]) [mg/L] | MIC (Staphylococcus aureus [18]) [mg/L] | MIC (Streptococcus pneumoniae [19]) [mg/L] | Selectivity ratio (Haemophilus influenzae [20]) | MIC (Streptococcus pyogenes [21]) [mg/L] | MBC (Streptococcus pneumoniae [23]) [mg/L] | MIC (Staphylococcus aureus [24]) [mg/L] | MBC (Streptococcus pneumoniae [27]) [mg/L] | Selectivity ratio (Staphylococcus aureus [28]) | also measured
CC[C@H]1OC(=O)[C@@](C)(F)C(=O)[C@H](C)[C@@H](O[C@@H]2O[C@H](C)C[C@H](N(C)C)[C@H]2O)[C@](C)(OC)C[C@@H](C)/C(=N\OCC#Cc2ccc3c(c2)c(=O)c(C(N)=O)cn3C2CC2)[C@H](C)[C@H]2OC(=O)O[C@@]21C | >8 | 0.25 | 0.5 (≈ 0.549 µM) | 2 | > 0.016 | 8 (≈ 8.78 µM) | >8 | >8 | > 256 | 128 (≈ 140 µM) | 32 | 0.25 | 128 | ≤ 0.008 | 4 | ≤ 0.002 | ≤ 0.008 | 1 | > 2 | 8 | Selectivity ratio (Streptococcus pyogenes [9]): 8; MBC (Moraxella catarrhalis [12]): > 32 mg/L; Selectivity ratio (Moraxella catarrhalis [15]): >8; MIC (Streptococcus pyogenes [16]): 0.25 mg/L; MIC (Moraxella catarrhalis [17]): 4 mg/L; MBC (Streptococcus pyogenes [22]): > 8 mg/L; MBC (Streptococcus pyogenes [25]): 2 mg/L (≈ 2.2 µM); MIC (Streptococcus pyogenes [26]): 1 mg/L
CC[C@H]1OC(=O)[C@@](C)(F)C(=O)[C@H](C)[C@@H](O[C@@H]2O[C@H](C)C[C@H](N(C)C)[C@H]2O)[C@](C)(OC)C[C@@H](C)/C(=N\OC/C=C/c2cnc3ccccc3c2N)[C@H](C)[C@H]2OC(=O)O[C@@]21C |  | 2 | 2 (≈ 2.41 µM) | 1 | > 0.125 | 8 (≈ 9.65 µM) | >8 | 1 | 128 (≈ 154 µM) | 32 (≈ 38.6 µM) | 16 | 32 | 64 | 0.125 | 2 | 0.016 | 0.25 (≈ 0.302 µM) | 1 | 32 (≈ 38.6 µM) | 8 | Selectivity ratio (Staphylococcus aureus [29]): 2; Selectivity ratio (Streptococcus pneumoniae [30]): 2
CC[C@H]1OC(=O)[C@@](C)(F)C(=O)[C@H](C)[C@@H](O[C@@H]2O[C@H](C)C[C@H](N(C)C)[C@H]2O)[C@](C)(OC)C[C@@H](C)/C(=N\OCC#Cc2ccc3c(c2)c(=O)c(C(=O)NC)cn3C2CC2)[C@H](C)[C@H]2OC(=O)O[C@@]21C | >8 | 0.5 | 0.5 (≈ 0.541 µM) | 1 | > 0.016 | > 8 | >8 | >8 | > 256 | 256 (≈ 277 µM) | 64 | 0.25 | 128 | ≤ 0.008 | 4 | ≤ 0.002 | ≤ 0.008 | 1 | > 2 | >8 | Selectivity ratio (Streptococcus pyogenes [9]): 4; MBC (Moraxella catarrhalis [12]): > 32 mg/L; Selectivity ratio (Moraxella catarrhalis [15]): >8; MIC (Streptococcus pyogenes [16]): 0.25 mg/L; MIC (Moraxella catarrhalis [17]): 4 mg/L; MBC (Streptococcus pyogenes [22]): > 4 mg/L; MBC (Streptococcus pyogenes [25]): 1 mg/L (≈ 1.08 µM); MIC (Streptococcus pyogenes [26]): 0.5 mg/L
CC[C@H]1OC(=O)[C@@](C)(F)C(=O)[C@H](C)[C@@H](O[C@@H]2O[C@H](C)C[C@H](N(C)C)[C@H]2O)[C@](C)(OC)C[C@@H](C)/C(=N\OCC#Cc2ccc3c(c2)c(=O)c(C(=O)NC)cn3CC)[C@H](C)[C@H]2OC(=O)O[C@@]21C | >8 | 0.25 | 1 (≈ 1.1 µM) | 4 | > 0.016 | > 16 | >8 | >8 | > 256 | 64 (≈ 70.1 µM) | 32 | 0.125 | 128 | ≤ 0.008 | 2 | ≤ 0.002 | ≤ 0.008 | 2 | > 1 | >8 | Selectivity ratio (Streptococcus pyogenes [9]): 4; MBC (Moraxella catarrhalis [12]): > 32 mg/L; Selectivity ratio (Moraxella catarrhalis [15]): >8; MIC (Streptococcus pyogenes [16]): 0.25 mg/L; MIC (Moraxella catarrhalis [17]): 4 mg/L; MBC (Streptococcus pyogenes [22]): > 1 mg/L; MBC (Streptococcus pyogenes [25]): 1 mg/L (≈ 1.1 µM); MIC (Streptococcus pyogenes [26]): 0.125 mg/L
